Activity calls are given as the source filed them. The rule behind the calls is not given here.
Columns and labels:
MDA-MB-231 [1] = test: Cytotoxicity against human MDA-MB-231 cells assessed as reduction in cell viability after 48 hrs by MTT assay; format: functional, cell-based; conditions: MDA-MB-231, 48 h
How it was run: (§1)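 Cells grown in DMEM with 10% FBS, 37 °C, 5% CO2; 1 × 10^4 cells per well plated and left 24 h, then exposed to a range of compound concentrations or vehicle (1% EtOH) for 48 h. Viability read by MTT.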

Homo sapiens [2] = species on record: Homo sapiens; test: Inhibition of class 1 HDAC in human MDA-MB-231 cells assessed as hyperacetylation of histone H3 (Lys9/14) measured at 8 hrs post treatment by immunoblot analysis; format: cell-based
How it was run: (§2)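 Cells in DMEM/10% FBS; 4 × 10^5 cells seeded in 60-mm dishes overnight, then treated for 8 h with 0–10 μM (final) compound or vehicle (1% EtOH). Whole-cell lysates loaded at equal protein (BCA), run on SDS-PAGE, blotted to PVDF and probed with anti-acetyl histone H3 (Lys9/14); β-actin also probed. Chemiluminescent detection.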

Homo sapiens [3] = species on record: Homo sapiens; test: Inhibition of class 1 HDAC in human HCT116 cells assessed as hyperacetylation of histone H3 (Lys9/14) measured at 8 hrs post treatment by immunoblot analysis; format: cell-based; how it was run: as §2
HCT-116 [4] = test: Cytotoxicity against human HCT116 cells assessed as reduction in cell viability after 48 hrs by MTT assay; format: functional, cell-based; conditions: HCT-116, 48 h; how it was run: as §1
[5] = target: T1, Protein deacetylase HDAC6 (Homo sapiens) (UniProt Q9UBN7); test: Inhibition of full length N-terminal GST-tagged human HDAC6 expressed in baculovirus infected Sf9 insect cells using HDAC substrate 3 after at 10 uM 30 mins by fluorescence assay relative to control
T1 sequence (whole entry): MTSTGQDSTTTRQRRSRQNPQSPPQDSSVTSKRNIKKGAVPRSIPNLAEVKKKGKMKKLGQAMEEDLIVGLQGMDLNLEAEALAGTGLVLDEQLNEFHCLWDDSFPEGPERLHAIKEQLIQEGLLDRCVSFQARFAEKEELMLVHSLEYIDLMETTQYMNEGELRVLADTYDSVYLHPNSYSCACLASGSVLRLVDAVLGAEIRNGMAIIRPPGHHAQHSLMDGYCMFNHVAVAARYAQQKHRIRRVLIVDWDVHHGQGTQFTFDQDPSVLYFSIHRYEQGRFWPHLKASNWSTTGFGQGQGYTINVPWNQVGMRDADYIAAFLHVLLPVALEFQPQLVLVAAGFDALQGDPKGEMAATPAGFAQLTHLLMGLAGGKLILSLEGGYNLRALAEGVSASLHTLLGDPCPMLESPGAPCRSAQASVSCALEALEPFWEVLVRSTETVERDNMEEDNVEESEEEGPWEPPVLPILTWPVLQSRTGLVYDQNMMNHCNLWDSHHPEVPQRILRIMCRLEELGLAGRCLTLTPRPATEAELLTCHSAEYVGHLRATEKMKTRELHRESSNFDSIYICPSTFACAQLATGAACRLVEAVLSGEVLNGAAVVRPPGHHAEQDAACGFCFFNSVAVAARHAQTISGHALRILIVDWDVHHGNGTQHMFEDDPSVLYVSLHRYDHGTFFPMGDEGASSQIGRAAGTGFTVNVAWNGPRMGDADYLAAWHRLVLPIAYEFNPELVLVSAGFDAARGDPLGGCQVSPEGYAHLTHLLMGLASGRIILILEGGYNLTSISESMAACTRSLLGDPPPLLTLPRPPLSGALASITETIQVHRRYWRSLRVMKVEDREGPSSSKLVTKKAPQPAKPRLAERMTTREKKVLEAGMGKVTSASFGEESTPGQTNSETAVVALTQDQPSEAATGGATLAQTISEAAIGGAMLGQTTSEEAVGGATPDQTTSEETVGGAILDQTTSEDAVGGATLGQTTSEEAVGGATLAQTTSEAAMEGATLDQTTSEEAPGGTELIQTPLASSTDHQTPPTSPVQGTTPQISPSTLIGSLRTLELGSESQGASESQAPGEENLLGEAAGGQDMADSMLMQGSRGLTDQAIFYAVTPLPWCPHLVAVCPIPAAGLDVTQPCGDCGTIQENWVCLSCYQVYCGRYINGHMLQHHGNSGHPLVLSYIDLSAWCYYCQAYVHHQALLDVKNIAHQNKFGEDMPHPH
How it was run: (§3)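 Run by a contract lab. Compound incubated with HDAC enzyme, substrate, bovine serum albumin and HDAC buffer in duplicate for 30 min at 37 °C. Quenched with HDAC developer, 15 min at room temperature, fluorescence read at ex 360/em 460 nm. Activity taken as (F−Fb)/(Ft−Fb) against blank and solvent control wells; IC50 from curve fitting.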

Histone deacetylase 1 = Histone deacetylase 1 (Homo sapiens, UniProt Q13547); test: Inhibition of recombinant full length C-terminal His/FLAG-tagged human HDAC1 expressed in baculovirus infected Sf9 insect cells using BPS HDAC substrate 3 at 10 uM after 30 mins by fluorescence assay relative to control; how it was run: as §3
Histone deacetylase 1, sequence (Q13547 whole entry): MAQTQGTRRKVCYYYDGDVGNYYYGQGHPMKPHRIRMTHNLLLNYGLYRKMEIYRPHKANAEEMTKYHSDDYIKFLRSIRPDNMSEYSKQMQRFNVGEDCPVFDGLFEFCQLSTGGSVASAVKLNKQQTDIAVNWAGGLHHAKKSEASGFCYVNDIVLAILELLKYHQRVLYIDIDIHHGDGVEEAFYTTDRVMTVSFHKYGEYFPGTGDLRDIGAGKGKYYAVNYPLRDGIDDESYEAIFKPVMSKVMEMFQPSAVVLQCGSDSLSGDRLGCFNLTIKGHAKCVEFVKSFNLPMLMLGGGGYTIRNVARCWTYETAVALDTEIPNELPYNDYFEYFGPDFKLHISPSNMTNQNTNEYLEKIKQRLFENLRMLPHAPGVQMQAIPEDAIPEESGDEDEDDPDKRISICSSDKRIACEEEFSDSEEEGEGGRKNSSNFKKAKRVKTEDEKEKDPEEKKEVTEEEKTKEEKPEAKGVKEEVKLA

[6] = target: T2, Histone deacetylase 8 (Homo sapiens) (UniProt Q9BY41); test: Inhibition of full length C-terminal His-tagged human HDAC8 expressed in baculovirus infected Sf9 insect cells using BPS HDAC class 2a substrate at 10 uM after 30 mins by fluorescence assay relative to control; how it was run: as §3
T2 sequence (whole entry): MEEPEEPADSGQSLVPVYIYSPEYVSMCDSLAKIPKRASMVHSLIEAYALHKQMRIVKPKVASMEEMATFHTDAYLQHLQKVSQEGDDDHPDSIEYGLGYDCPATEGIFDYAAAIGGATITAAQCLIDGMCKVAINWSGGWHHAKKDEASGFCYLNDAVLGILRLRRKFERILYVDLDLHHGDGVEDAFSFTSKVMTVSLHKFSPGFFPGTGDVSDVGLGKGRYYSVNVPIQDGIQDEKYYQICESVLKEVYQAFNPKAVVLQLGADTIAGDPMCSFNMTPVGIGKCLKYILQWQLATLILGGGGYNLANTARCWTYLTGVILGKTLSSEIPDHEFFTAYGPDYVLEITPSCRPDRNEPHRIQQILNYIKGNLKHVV

MDA-MB-231 [7] = test: Cytotoxicity against human MDA-MB-231 cells assessed as change in cell viability at 10 uM after 48 hrs by MTT assay; format: functional, cell-based; how it was run: as §1
[8] = target: Histone deacetylase 3/Nuclear receptor corepressor 2 (HDAC3/NCoR2) (Homo sapiens) (UniProt O15379+Q9Y618); test: Inhibition of full length human C-terminal His-tagged HDAC3/N-terminal GST-tagged NCOR2 (395 to 489 residues) expressed in baculovirus infected Sf9 insect cells using BPS HDAC substrate 3 at 10 uM after 30 mins by fluorescence assay relative to control; how it was run: as §3
[9] = target: T3, Polyamine deacetylase HDAC10 (Homo sapiens) (UniProt Q969S8); test: Inhibition of N-terminal GST-tagged/C-terminal His-tagged human HDAC10 (1 to 481 residues) expressed in baculovirus infected Sf9 insect cells using BPS HDAC substrate 3 at 10 uM after 30 mins by fluorescence assay relative to control; how it was run: as §3
T3 sequence (whole entry): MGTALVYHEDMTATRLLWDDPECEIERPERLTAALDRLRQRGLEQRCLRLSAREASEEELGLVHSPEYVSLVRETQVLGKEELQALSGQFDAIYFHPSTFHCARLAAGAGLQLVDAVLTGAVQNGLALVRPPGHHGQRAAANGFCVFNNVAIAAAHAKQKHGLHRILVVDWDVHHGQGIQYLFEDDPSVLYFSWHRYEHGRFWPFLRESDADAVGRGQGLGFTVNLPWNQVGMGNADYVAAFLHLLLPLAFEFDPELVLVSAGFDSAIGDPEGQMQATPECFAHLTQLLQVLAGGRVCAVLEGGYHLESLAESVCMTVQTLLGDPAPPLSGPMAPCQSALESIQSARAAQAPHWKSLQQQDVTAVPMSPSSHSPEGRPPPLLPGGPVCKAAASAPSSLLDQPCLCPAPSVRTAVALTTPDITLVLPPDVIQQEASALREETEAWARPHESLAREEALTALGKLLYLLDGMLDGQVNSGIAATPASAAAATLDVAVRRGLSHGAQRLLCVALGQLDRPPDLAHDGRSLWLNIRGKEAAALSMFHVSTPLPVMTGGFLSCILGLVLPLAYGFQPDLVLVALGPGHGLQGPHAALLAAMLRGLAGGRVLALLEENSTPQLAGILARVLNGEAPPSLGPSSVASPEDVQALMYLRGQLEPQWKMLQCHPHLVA

[10] = target: Histone deacetylase 5 (Homo sapiens) (UniProt Q9UQL6); test: Inhibition of full length N-terminal GST-tagged human HDAC5 expressed in baculovirus infected Sf9 insect cells using BPS HDAC class 2a substrate at 10 uM after 30 mins by fluorescence assay relative to control; how it was run: as §3
Histone deacetylase 5 (Homo sapiens), sequence (Q9UQL6 whole entry): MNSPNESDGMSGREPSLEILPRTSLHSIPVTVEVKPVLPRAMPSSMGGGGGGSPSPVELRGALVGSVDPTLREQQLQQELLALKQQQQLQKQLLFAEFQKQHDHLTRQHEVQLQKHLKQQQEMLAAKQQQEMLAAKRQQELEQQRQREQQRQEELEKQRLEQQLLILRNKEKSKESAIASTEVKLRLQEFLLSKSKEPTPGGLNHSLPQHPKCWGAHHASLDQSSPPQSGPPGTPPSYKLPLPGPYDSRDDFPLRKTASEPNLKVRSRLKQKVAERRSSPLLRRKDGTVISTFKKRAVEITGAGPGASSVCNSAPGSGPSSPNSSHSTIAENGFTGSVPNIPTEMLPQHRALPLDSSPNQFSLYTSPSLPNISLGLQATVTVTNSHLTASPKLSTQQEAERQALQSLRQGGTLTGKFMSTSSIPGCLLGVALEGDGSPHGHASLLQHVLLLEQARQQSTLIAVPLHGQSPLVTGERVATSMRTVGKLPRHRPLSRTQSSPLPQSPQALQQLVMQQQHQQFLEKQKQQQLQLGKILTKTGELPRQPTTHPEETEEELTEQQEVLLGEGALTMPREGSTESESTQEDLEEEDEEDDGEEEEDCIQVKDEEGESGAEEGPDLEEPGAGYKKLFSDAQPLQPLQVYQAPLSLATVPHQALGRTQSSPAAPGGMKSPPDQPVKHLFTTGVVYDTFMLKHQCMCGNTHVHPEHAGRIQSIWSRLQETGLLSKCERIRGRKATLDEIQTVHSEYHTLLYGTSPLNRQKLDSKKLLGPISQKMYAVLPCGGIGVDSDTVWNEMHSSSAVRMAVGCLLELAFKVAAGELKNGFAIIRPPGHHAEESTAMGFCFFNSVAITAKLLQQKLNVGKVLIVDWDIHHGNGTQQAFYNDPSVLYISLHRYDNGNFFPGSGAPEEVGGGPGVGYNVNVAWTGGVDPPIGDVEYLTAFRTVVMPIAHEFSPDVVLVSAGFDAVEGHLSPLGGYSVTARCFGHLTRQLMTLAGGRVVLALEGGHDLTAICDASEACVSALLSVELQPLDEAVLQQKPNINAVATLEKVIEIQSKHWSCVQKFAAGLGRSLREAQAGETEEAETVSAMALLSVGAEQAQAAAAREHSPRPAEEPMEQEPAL

HCT-116 [11] = test: Cytotoxicity against human HCT116 cells assessed as change in cell viability at 10 uM after 48 hrs by MTT assay; format: functional, cell-based; how it was run: as §1
Histone deacetylase 2 = Histone deacetylase 2 (Homo sapiens, UniProt Q92769); test: Inhibition of full length C-terminal FLAG-tagged human HDAC2 expressed in baculovirus infected Sf9 insect cells using BPS HDAC substrate 3 at 10 uM after 30 mins by fluorescence assay relative to control; how it was run: as §3
Histone deacetylase 2, sequence (Q92769 whole entry): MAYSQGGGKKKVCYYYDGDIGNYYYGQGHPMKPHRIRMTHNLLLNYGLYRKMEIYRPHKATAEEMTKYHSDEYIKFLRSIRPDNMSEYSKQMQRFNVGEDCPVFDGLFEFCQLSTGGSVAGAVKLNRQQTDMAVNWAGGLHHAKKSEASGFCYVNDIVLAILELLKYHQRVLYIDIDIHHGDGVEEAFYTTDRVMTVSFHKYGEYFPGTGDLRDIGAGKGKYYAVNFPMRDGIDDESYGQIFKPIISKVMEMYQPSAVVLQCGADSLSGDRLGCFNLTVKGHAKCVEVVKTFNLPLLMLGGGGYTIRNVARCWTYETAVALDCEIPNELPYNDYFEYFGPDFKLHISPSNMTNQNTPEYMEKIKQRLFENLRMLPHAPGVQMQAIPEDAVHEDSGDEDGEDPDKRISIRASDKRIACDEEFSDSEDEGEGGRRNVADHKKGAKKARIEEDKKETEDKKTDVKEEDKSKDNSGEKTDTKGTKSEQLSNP

[12] = target: Histone deacetylase 5 (Homo sapiens) (UniProt Q9UQL6); test: Inhibition of full length N-terminal GST-tagged human HDAC5 expressed in baculovirus infected Sf9 insect cells using BPS HDAC class 2a substrate at 1 uM after 30 mins by fluorescence assay relative to control
How it was run: (§4)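 Run by a contract lab. Compound incubated with HDAC enzyme, HDAC substrate, BSA and HDAC buffer, in duplicate, at 37 °C for 30 min. Quenched with HDAC developer, then 15 min at room temperature. Fluorescence read at ex 360/em 460 nm. Percent activity = (F−Fb)/(Ft−Fb), using blank and solvent-control wells. IC50 from curve fitting.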

[13] = target: T4, Polyamine deacetylase HDAC10 (Homo sapiens, UniProt Q969S8); test: Inhibition of N-terminal GST-tagged/C-terminal His-tagged human HDAC10 (1 to 481 residues) expressed in baculovirus infected Sf9 insect cells using BPS HDAC substrate 3 after 30 mins by fluorescence assay; how it was run: as §4
T4 sequence (Q969S8 whole entry): T3 sequence (whole entry)

[14] = target: Histone deacetylase 3/Nuclear receptor corepressor 2 (HDAC3/NCoR2) (Homo sapiens, UniProt O15379); test: Inhibition of full length human C-terminal His-tagged HDAC3/N-terminal GST-tagged NCOR2 (395 to 489 residues) expressed in baculovirus infected Sf9 insect cells using BPS HDAC substrate 3 after 30 mins by fluorescence assay
Histone deacetylase 3/Nuclear receptor corepressor 2 (HDAC3/NCoR2), sequence (O15379 whole entry, the tested form may be a part): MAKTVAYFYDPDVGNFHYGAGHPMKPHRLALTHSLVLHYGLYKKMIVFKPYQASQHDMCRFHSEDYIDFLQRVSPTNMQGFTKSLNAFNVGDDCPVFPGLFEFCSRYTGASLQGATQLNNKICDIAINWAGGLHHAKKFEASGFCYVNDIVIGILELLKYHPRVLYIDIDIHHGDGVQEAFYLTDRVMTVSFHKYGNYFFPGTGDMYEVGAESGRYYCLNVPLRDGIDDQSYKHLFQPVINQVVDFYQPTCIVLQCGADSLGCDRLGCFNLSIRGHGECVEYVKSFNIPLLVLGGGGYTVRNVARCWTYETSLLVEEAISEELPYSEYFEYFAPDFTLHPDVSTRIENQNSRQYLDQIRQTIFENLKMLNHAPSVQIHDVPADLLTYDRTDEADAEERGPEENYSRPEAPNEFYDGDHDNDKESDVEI
Histone deacetylase 3/Nuclear receptor corepressor 2 (HDAC3/NCoR2), sequence (Q9Y618 whole entry, further chain, the tested form may be a part): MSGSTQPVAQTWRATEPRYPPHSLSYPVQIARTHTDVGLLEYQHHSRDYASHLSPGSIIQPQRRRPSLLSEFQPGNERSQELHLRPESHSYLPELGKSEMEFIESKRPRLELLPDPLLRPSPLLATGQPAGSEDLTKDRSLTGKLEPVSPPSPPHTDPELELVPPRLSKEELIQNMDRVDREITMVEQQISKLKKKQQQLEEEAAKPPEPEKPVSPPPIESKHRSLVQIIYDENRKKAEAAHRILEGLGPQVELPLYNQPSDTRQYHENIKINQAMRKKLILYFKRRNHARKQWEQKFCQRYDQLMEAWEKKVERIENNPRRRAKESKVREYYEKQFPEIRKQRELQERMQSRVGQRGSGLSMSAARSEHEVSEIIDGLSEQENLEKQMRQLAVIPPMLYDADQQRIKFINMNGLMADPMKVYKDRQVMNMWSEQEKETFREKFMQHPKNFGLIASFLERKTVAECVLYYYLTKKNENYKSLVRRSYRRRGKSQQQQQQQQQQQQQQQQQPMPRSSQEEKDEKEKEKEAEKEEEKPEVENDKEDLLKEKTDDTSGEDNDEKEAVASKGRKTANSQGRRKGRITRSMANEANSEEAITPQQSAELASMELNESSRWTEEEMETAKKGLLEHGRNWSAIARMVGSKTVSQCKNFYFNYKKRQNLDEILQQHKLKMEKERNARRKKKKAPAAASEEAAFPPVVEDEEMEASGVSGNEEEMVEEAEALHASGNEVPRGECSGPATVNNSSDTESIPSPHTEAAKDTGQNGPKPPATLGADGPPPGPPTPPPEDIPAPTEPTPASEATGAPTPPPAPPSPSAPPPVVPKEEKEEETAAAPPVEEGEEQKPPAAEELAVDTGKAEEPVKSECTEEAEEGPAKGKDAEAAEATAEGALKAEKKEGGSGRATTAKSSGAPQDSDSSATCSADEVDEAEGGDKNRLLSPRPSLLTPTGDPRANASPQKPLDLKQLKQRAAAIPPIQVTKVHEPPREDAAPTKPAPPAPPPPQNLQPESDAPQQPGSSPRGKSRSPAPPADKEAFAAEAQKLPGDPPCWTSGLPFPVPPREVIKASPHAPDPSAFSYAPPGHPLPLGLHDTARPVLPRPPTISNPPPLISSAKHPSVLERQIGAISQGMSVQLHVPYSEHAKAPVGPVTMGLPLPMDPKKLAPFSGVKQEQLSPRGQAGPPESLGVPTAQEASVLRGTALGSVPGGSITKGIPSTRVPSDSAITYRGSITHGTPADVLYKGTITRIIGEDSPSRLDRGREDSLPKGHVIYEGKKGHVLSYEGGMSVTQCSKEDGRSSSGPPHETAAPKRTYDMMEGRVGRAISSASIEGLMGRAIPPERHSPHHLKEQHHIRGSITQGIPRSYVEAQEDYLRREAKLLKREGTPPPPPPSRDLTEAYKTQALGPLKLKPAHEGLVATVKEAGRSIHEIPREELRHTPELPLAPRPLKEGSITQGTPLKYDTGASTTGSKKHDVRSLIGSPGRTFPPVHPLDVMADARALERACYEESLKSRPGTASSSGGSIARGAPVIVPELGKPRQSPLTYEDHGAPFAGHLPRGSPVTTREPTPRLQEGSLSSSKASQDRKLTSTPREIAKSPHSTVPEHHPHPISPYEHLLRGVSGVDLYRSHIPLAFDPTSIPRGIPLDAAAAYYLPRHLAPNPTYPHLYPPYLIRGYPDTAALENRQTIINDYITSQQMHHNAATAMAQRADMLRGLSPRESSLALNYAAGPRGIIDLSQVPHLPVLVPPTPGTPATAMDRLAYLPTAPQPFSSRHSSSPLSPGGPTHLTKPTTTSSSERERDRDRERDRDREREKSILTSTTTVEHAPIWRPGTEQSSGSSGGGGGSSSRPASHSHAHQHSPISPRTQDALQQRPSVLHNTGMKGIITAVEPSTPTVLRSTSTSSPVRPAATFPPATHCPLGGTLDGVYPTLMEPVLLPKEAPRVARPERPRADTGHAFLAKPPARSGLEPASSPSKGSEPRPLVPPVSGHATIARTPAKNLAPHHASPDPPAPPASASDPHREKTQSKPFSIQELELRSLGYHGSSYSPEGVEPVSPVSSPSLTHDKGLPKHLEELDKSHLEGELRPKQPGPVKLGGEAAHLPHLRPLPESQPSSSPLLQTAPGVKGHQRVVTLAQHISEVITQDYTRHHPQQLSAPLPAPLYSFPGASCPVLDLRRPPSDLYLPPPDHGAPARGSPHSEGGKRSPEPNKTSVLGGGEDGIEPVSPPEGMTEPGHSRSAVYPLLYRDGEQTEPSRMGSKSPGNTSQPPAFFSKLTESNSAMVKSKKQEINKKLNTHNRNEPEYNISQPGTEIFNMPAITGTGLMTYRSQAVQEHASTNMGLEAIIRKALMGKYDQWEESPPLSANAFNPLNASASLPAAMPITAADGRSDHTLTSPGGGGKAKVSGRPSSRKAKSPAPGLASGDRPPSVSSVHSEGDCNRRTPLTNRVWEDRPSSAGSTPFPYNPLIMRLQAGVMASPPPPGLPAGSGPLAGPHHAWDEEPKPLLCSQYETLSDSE
How it was run: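 Run by a contract lab. Compound incubated with HDAC enzyme, substrate, bovine serum albumin and HDAC buffer in duplicate for 30 min at 37 °C. Activity taken as (F−Fb)/(Ft−Fb) against blank and solvent control wells; IC50 from curve fitting.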

Row | inhibition [5] [%] | inhibition (Histone deacetylase 1) [%] | inhibition [6] [%] | inhibition [8] [%] | inhibition [9] [%] | inhibition [10] [%] | inhibition (Histone deacetylase 2) [%] | IC50 [14] [µM] | SMILES | IC50 (MDA-MB-231 [1]) [nM] | inhibition (Homo sapiens [2]) | inhibition (Homo sapiens [3]) | IC50 (HCT-116 [4]) [nM] | Activity (MDA-MB-231 [7]) | Activity (HCT-116 [11]) | inhibition [12] [%] | IC50 [13] [nM]
1 |  |  |  |  |  |  |  |  | CCCCCCCC(=O)SCC/C=C/[C@@H]1CC(=O)NCc2nc(cs2)C2=N[C@@](C)(CS2)C(=O)N[C@@H](C(C)C)C(=O)O1 [LARGAZOLE] | 1.6 | Dose-dependent effect | Dose-dependent effect | 20 |  |  |  | 
2 | 22 | < 15 | < 15 | < 15 | < 15 | < 15 | < 15 |  | CC(=O)CC(=O)NC/C=C/[C@@H]1CC(=O)NCc2nc(cs2)C2=N[C@@](C)(CS2)C(=O)N[C@@H](C(C)C)C(=O)O1 |  |  |  |  | inactive | inactive |  | 
3 | 17 | < 15 | 20 | < 15 | 19 | < 15 | < 15 |  | CC(C)[C@@H]1NC(=O)[C@]2(C)CSC(=N2)c2csc(n2)CNC(=O)C[C@@H](/C=C/CCC(=O)O)OC1=O |  |  |  |  | inactive | inactive |  | 
4 | < 15 | < 15 | < 15 | < 15 | < 15 | < 15 | < 15 |  | CC(C)[C@@H]1NC(=O)[C@]2(C)CSC(=N2)c2csc(n2)CNC(=O)C[C@@H](/C=C/CCN)OC1=O |  |  |  |  | inactive | inactive |  | 
5 | < 15 | < 15 | 24 | < 15 | < 15 | < 15 | < 15 |  | CCC/C=C/[C@@H]1CC(=O)NCc2nc(cs2)C2=N[C@@](C)(CS2)C(=O)N[C@@H](C(C)C)C(=O)O1 |  |  |  |  | inactive | inactive |  | 
6 |  |  |  |  |  |  |  |  | CC(C)[C@@H]1NC(=O)[C@]2(C)CSC(=N2)c2csc(n2)CNC(=O)C[C@@H](/C=C/CCS)OC1=O |  |  |  |  |  |  | < 15 | 0.5
7 | < 15 | 30 | < 15 |  | 49 | < 15 | 24 | 8 | CCC(=O)CC/C=C/[C@@H]1CC(=O)NCc2nc(cs2)C2=N[C@@](C)(CS2)C(=O)N[C@@H](C(C)C)C(=O)O1 |  |  |  |  | inactive | inactive |  | 
